Data: ChEMBL document CHEMBL4251564, “Development of noviomimetics that modulate molecular chaperones and manifest neuroprotective effects” (Eur J Med Chem, 2018)
Calls of active or inactive are those of the source. The rule behind the calls is not given here.

How the values were obtained:
Format in all cases: cell-based
[1] = species on record: Rattus norvegicus; assay: Inhibition of HSP90 in rat 50B11 cells transfected with human HSPA1A promoter assessed as induction of human Hsp70 expression at 10 to 1000 nM incubated for 16 hrs by luciferase reporter gene assay
[2] = species on record: Rattus norvegicus; assay: Inhibition of HSP90 in rat 50B11 cells assessed as increase in Hsp70 protein expression at 0.03 to 3 uM after 24 hrs by immunoblot assay
Method in brief: (§1)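 Nontransfected 50B11 cells exposed 24 h to compound, with DMSO as negative control. Hsp70 detected by immunoblot; densitometry reports fold induction over DMSO. Mean ±SEM, n >2.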

[3] = species on record: Rattus norvegicus; assay: Inhibition of HSP90 in rat 50B11 cells assessed as increase in Hsp70 protein expression at 1 uM after 24 hrs by immunoblot assay; method in brief: as §1
[4] = species on record: Rattus norvegicus; assay: Inhibition of HSP90 in rat 50B11 cells assessed as decrease in c-jun protein expression at 1 uM incubated for 24 hrs followed by 10% FBS exposure for 2 hrs by Western blot analysis
Method in brief: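 50B11 cells held in serum-free medium 24 h to arrest cycle and lower c-Jun, then given vehicle or 1.0 μM compound for 24 h; c-Jun induced by 10% FBS medium for 2 h. Lysates immunoblotted for c-Jun with actin control; densitometry gives fold change normalized to serum-free-then-serum control. Mean ±SEM, n >2.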

[5] = species on record: Rattus norvegicus; assay: Inhibition of HSP90 in rat 50B11 cells assessed as improvement in mitochondrial bioenergetics by measuring suppression of H2O2-induced reduction in oxygen consumption rate at 1 uM after 24 hrs by XF96 extracellular flux analyzer based method
Method in brief: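 50B11 cells seeded in high-glucose DMEM with 10% FBS; after 12 h switched to high-glucose DMEM with 1% FBS plus 1.0 μM compound or DMSO for 24 h, then stressed with 0.5 mM H2O2 for 2 h. Intact-cell OCR and ECAR read on XF96 extracellular flux analyzer; maximal respiratory capacity from FCCP response; significance versus H2O2 alone, p<0.05.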

| SMILES | inhibition [1] | inhibition [2] | further results |
| --- | --- | --- | --- |
| CC(=O)NCCc1ccc(OC2CCC(OCc3ccc(Cl)cc3Br)CC2)cc1-c1cccc(F)c1 (configuration not stated) | Active | – | – |
| CC(=O)NCCc1c(O)cc(OC2CCC(OCc3ccc(Br)cc3)CC2)cc1-c1cccc(F)c1 (configuration not stated) | – | Active | – |
| COc1cc(OC2CCC(OCc3ccccc3C)CC2)cc(-c2cccc(F)c2)c1CCNC(C)=O (configuration not stated) | – | Active | – |
| CC(=O)NCCc1ccc(OC2CCC(OCc3ccccc3C)CC2)c(O)c1-c1cccc(F)c1 (configuration not stated) | – | Active | – |
| CC(=O)Nc1cc2ccc(O)c(C)c2oc1=O | inactive | – | – |
| CC(=O)NCCc1cc(C)c(OC2CCC(OCc3ccccc3)CC2)cc1-c1cccc(F)c1 (configuration not stated) | – | inactive | – |
| CC(=O)NCCc1ccc(OC2C=CC(OCc3ccc(Cl)cc3)CC2)cc1-c1cccc(F)c1 (configuration not stated) | Active | – | inhibition [3]: Active |
| COc1cccc(COC2CCC(Oc3ccc(CCNC(C)=O)c(-c4cccc(F)c4)c3)CC2)c1 (configuration not stated) | Active | – | – |
| CC(=O)NCCc1cc(C)c(OC2CCC(OCc3ccccc3C)CC2)cc1-c1cccc(F)c1 (configuration not stated) | – | inactive | – |
| CC(=O)Nc1cc2ccc(OCc3ccccc3)c(C)c2oc1=O | inactive | – | – |
| COc1cc(OC2CCC(OCc3ccccc3)CC2)cc(-c2cccc(F)c2)c1CCNC(C)=O (configuration not stated) | – | Active | – |
| CC(=O)NCCc1ccc(OC2CCC(OCc3ccc(Br)cc3)CC2)cc1-c1cccc(F)c1 (configuration not stated) | Active | – | – |
| CC(=O)NCCc1ccc(OC2CCC(OCc3ccc(C(C)(C)C)cc3)CC2)cc1-c1cccc(F)c1 (configuration not stated) | Active | – | – |
| CC(=O)NCCc1ccc(OC2CCC(OCc3c(Cl)cccc3Cl)CC2)cc1-c1cccc(F)c1 (configuration not stated) | Active | – | inhibition [3]: inactive |
| CO[C@@H]1[C@@H](O)[C@@H](O)[C@H](Oc2cc(O)c(CCNC(C)=O)c(-c3cccc(F)c3)c2)OC1(C)C | – | – | inhibition [4]: Active |
| CO[C@@H]1[C@@H](O)[C@@H](O)[C@H](Oc2cc(-c3cccc(F)c3)c(CCNC(C)=O)cc2C)OC1(C)C | – | Active | – |
| CC(=O)NCCc1ccc(OC2CCC(OCc3ccc(C)cc3)CC2)cc1-c1cccc(F)c1 (configuration not stated) | Active | – | – |
| CC(=O)NCCc1ccc(OC2CCC(OCc3ccc(Cl)cc3)CC2)c(O)c1-c1cccc(F)c1 (configuration not stated) | – | Active | – |
| CC(=O)NCCc1ccc(O)cc1-c1cccc(F)c1 | inactive | – | – |
| CC(=O)NCCc1c(O)cc(OC2CCC(OCc3ccccc3)CC2)cc1-c1cccc(F)c1 (configuration not stated) | – | Active | inhibition [4]: Active |
| COc1ccccc1COC1CCC(Oc2cc(-c3cccc(F)c3)c(CCNC(C)=O)cc2C)CC1 (configuration not stated) | – | inactive | – |
| CC(=O)NCCc1ccc(OC2CCC(OCc3ccc(Br)cc3)CC2)c(O)c1-c1cccc(F)c1 (configuration not stated) | – | Active | inhibition [4]: Active |
| CC(=O)NCCc1cc(C)c(OC2CCC(OCc3ccc(Br)cc3)CC2)cc1-c1cccc(F)c1 (configuration not stated) | – | inactive | – |
| CC(=O)Nc1cc2ccc(OCc3ccccc3Br)c(C)c2oc1=O | inactive | – | – |
| CC(=O)NCCc1ccc(OC2CCC(OCc3ccccc3Cl)CC2)cc1-c1cccc(F)c1 (configuration not stated) | Active | – | inhibition [3]: Active |
| CO[C@@H]1[C@@H](O)[C@@H](O)[C@H](Oc2ccc(CCNC(C)=O)c(-c3cccc(F)c3)c2)OC1(C)C | – | Active | inhibition [5]: Active |

| SMILES | inhibition [1] | inhibition [2] | further results |
| --- | --- | --- | --- |
| COc1ccccc1COc1ccc2cc(NC(C)=O)c(=O)oc2c1C | inactive | – | – |
| COc1ccccc1COC1CCC(Oc2ccc(CCNC(C)=O)c(-c3cccc(F)c3)c2)CC1 (configuration not stated) | – | – | inhibition [3]: Active |
| COc1cc(C)ccc1COC1CCC(Oc2ccc(CCNC(C)=O)c(-c3cccc(F)c3)c2)CC1 (configuration not stated) | Active | – | – |
| CC(=O)NCCc1ccc(OC2CCC(OCc3ccc(Cl)cc3)CC2)cc1-c1cccc(F)c1 (configuration not stated) | Active | – | inhibition [3]: inactive |
| CC(=O)Nc1cc2ccc(OCc3ccc(Cl)cc3)c(C)c2oc1=O | inactive | – | – |
| CC(=O)NCCc1ccc(OC2CCC(OCc3ccccc3Br)CC2)cc1-c1cccc(F)c1 (configuration not stated) | Active | – | inhibition [3]: Active |
| CC(=O)NCCc1ccc(OC2CCC(OCc3ccccc3)CC2)cc1-c1cccc(F)c1 (configuration not stated) | Active | – | inhibition [5]: Active |
| COc1cc(O[C@@H]2OC(C)(C)[C@H](OC)[C@@H](O)[C@H]2O)cc(-c2cccc(F)c2)c1CCNC(C)=O | – | – | inhibition [4]: Active |
| CC(=O)NCCc1c(O)cc(OC2CCC(OCc3ccc(Cl)cc3)CC2)cc1-c1cccc(F)c1 (configuration not stated) | – | Active | – |
| COc1ccccc1COC1CCC(Oc2cc(OC)c(CCNC(C)=O)c(-c3cccc(F)c3)c2)CC1 (configuration not stated) | – | Active | – |
| CC(=O)NCCc1ccc(OC2CCC(OCc3cccc(Cl)c3)CC2)cc1-c1cccc(F)c1 (configuration not stated) | Active | – | – |
| CC(=O)NCCc1ccc(OC2CCC(OCc3ccc(F)cc3)CC2)cc1-c1cccc(F)c1 (configuration not stated) | Active | – | – |
| CC(=O)NCCc1ccc(OC2CCC(OCc3ccc(Cl)cc3)[C@@H](O)[C@H]2O)cc1-c1cccc(F)c1 (some centres not stated) | Active | – | inhibition [3]: Active |
| COc1cc(Cl)ccc1COC1CCC(Oc2ccc(CCNC(C)=O)c(-c3cccc(F)c3)c2)CC1 (configuration not stated) | Active | – | inhibition [3]: inactive |
| COc1cc(OC2CCC(OCc3ccc(Br)cc3)CC2)cc(-c2cccc(F)c2)c1CCNC(C)=O (configuration not stated) | – | Active | inhibition [4]: Active |
| CC(=O)NCCc1ccc(OC2CCC(OCc3ccccc3C)CC2)cc1-c1cccc(F)c1 (configuration not stated) | Active | – | – |
| COc1ccccc1COC1CCC(Oc2ccc(CCNC(C)=O)c(-c3cccc(F)c3)c2O)CC1 (configuration not stated) | – | Active | – |
| COc1ccc(COC2CCC(Oc3ccc(CCNC(C)=O)c(-c4cccc(F)c4)c3)CC2)cc1 (configuration not stated) | Active | – | – |
| CC(=O)NCCc1ccc(OC2CCC(OCc3ccc(C(F)(F)F)cc3)CC2)cc1-c1cccc(F)c1 (configuration not stated) | Active | – | inhibition [3]: inactive |
| CC(=O)NCCc1ccc(OC2CCC(OCc3ccccc3)CC2)c(O)c1-c1cccc(F)c1 (configuration not stated) | – | Active | – |
| CC(=O)NCCc1ccc(OC2CCC(OCc3ccc4ccccc4c3)CC2)cc1-c1cccc(F)c1 (configuration not stated) | Active | – | – |
| CC(=O)NCCc1ccc(OC2CCC(OCc3ccccc3F)CC2)cc1-c1cccc(F)c1 (configuration not stated) | Active | – | – |
| CC(=O)NCCc1c(O)cc(OC2CCC(OCc3ccccc3C)CC2)cc1-c1cccc(F)c1 (configuration not stated) | – | Active | – |
| COc1ccccc1COC1CCC(Oc2cc(O)c(CCNC(C)=O)c(-c3cccc(F)c3)c2)CC1 (configuration not stated) | – | Active | inhibition [4]: Active |
| COc1cc(OC2CCC(OCc3ccc(Cl)cc3)CC2)cc(-c2cccc(F)c2)c1CCNC(C)=O (configuration not stated) | – | Active | inhibition [5]: Active; inhibition [4]: Active |
